Assay results from different studies.
Protocols differ between the studies behind these lines. pEC50, pIC50, pKi: −log10 of the molar value.
ESR1: Estrogen receptor (ESR1, Homo sapiens, UniProt P03372)
HTR1A: 5-hydroxytryptamine receptor 1A (HTR1A, Homo sapiens, UniProt P08908)
M-phase phosphoprotein 8 chromodomain: M-phase phosphoprotein 8, chromodomain (Homo sapiens, UniProt Q99549)
AChE: AChE (Phlebotomus papatasi, UniProt M1F887)

`C[C@]1(O)CC[C@H]2[C@@H]3CCC4=CC(=O)CCC4=C3CC[C@@]21C` has a pEC50 of 5.37 (ESR1; reporter gene, agonist).
For `C[C@]12CC[C@H]3[C@@H](CCC4=C[C@@H](O)CC[C@@H]43)[C@@H]1CC[C@@H]2O`, the pIC50 was 6.87 (ESR1; ligand displacement).
For `NCCc1c[nH]c2ccc(Cl)cc12`, the pKi was 8.26 (HTR1A; ligand displacement, radioligand).
`CCN(CCCC[C@H](NC(=O)[C@H](CC(C)C)NC(=O)[C@H](C)NC(=O)[C@H](CC1CCCCC1)NC(=O)c1cccnc1)C(=O)N[C@@H](CO)C(N)=O)C(C)C` gave a pIC50 of 5.82 (M-phase phosphoprotein 8 chromodomain; cell-free assay, TR-FRET).
`CNC(=O)Oc1ccc2c(c1)[C@]1(C)CCN(C)[C@@H]1N2C` has a pIC50 of 8.05 (AChE; enzyme activity, inhibitor).
`CCN(CCCC[C@H](NC(=O)[C@H](C)NC(=O)[C@H](C)NC(=O)[C@H](Cc1ccccc1)NC(=O)c1cccnc1)C(=O)N[C@@H](CO)C(N)=O)C(C)C` has a pIC50 of 5.47 (M-phase phosphoprotein 8 chromodomain; cell-free assay, TR-FRET).
`NCCc1c[nH]c2ccc(F)cc12` gave a pKi of 7.74 (HTR1A; ligand displacement, radioligand).
For `C=CC[N+](C)(C)c1ccc(CCC(=O)CCc2ccc([N+](C)(C)CC=C)cc2)cc1`, the pIC50 was 7.52 (AChE; enzyme activity, inhibitor).
